This is one part of a sample in which hits are shown more often than they occur.
INS promoter act: activators of insulin promoter-driven GFP, primary screen, imaging, TRM-6 cells, eGFP reporter, cell count; activation, % at 2 µM; AID 1296, 2008; 130,000 tested, 0.81% active; plate-scaled: unstimulated 0, stimulated control 100;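 active = activation at 2 µM above a set limit, confirmed on inspection of the cell images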;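 also: share of cells whose green reporter signal exceeds an intensity cutoff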
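System: human fetal islet-derived TRM-6 cells with tamoxifen-inducible insulin promoter–eGFP reporter; input: seeding density of 1,000 cells per well; buffer or medium: Low-glucose (5.5 mM) medium with tamoxifen; incubation: compound exposure 48 h, 37 °C; measured by: high-content imaging of fixed cells with Hoechst nuclear stain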
Starred values were filed as active, the others as inactive.

SMILES | INS promoter act
Cc1cccc(-n2c(SCc3cc(=O)n4ccsc4n3)nc3ccccc32)c1 | 7
Cc1cccc(NC(=S)N(Cc2cccs2)Cc2cc3cc(C)ccc3[nH]c2=O)c1 | -8
CCC(C)(C)NC(=O)CN(C(=O)c1snc(C(N)=O)c1N)c1ccc2c(c1)OCO2 | 9
OC(CSc1ccc(F)cc1)CN1CCN(c2ccccc2)CC1 (configuration not stated) | 118*
CCCCCCN1C=CC(=C/C=C(\C#N)C(=O)OCC)C=C1 | 133*
CCCNc1nc(N)nc(-c2cc(Cl)ccc2OC)n1 | 0
O=C(CNc1ccccc1)N/N=C/c1c[nH]c2ccccc12 | -7
COc1ccc(C(=O)OCC(=O)NCc2ccco2)cc1S(=O)(=O)N1CCN(c2cccc(Cl)c2)CC1 | -3
O=C(c1cnccn1)N(c1ccccc1)C1(C(=O)NC2CCCC2)CCCCC1 | 100*
CCc1ccc(S(=O)(=O)/N=C2\C=CC(=O)c3ccccc32)cc1 | 327*
O=C(N/N=C\c1ccc(-c2ccc([N+](=O)[O-])cc2)o1)c1ccc2c(c1)OCO2 | -3
CC(=O)c1cnc(N2CCCCC2)nc1C | -3
Cc1cc(C)n(-c2cc(N3CCN(S(=O)(=O)c4ccc(Cl)cc4)CC3)ccc2[N+](=O)[O-])n1 | 3
Cn1c(NCc2c(O)ccc3ccccc23)nc2ccccc21 | -7
COc1ccc(/C=C/c2ccncc2)cc1 | -8
Cc1ccc(-c2nnn(CC(=O)N(Cc3ccccc3F)C(C(=O)NC3CCCC3)c3ccncc3)n2)o1 (configuration not stated) | 231
COc1cc([N+](=O)[O-])cc(CN2CCCCC2)c1O | 9
CCc1cc2cc(C)cc(C)c2nc1SCC(=O)Nc1cc(C)on1 | 118
O=C(COC(=O)c1ccccn1)NC1CCCCC1 | -3
O=C(CSc1nnc2n(C3CCCC3)c(=O)c3ccccc3n12)N1CCCCCC1 | 121*
COC(=O)CN(c1ccc(Cl)cc1C)S(C)(=O)=O | 7
Cc1cc(C(=O)CSc2nnc(-c3ccc(F)cc3)o2)c(C)n1CC1COc2ccccc2O1 (configuration not stated) | 8
Cc1ccc(CNC(=O)C(CCC(N)=O)NC(=O)OCc2ccccc2)cc1 (configuration not stated) | 5
COCCn1c(C)cc(C(=O)CN2CCCCC2)c1C | 7
NC(=O)[C@@H]1CCCNc2c(I)cc([N+](=O)[O-])cc2C(=O)N[C@@H](Cc2ccccc2)C(=O)N[C@@H](Cc2cnc[nH]2)C(=O)N1 | 285*
SMILES | INS promoter act
CCOC(=O)c1c(NC(=S)Nc2ccccc2)sc2c1CCN(CCc1ccccc1)C2 | 233*
COc1ccc(/C=C/C(=O)NCCOc2ccc(C)cc2)cc1 | -7
CC(C)(C)OC(=O)N/N=C/c1cccc([N+](=O)[O-])c1 | 0
CCOC(=O)Cc1csc(NC(=O)CSc2nnc(C3CC3)n2C)n1 | -6
N#Cc1cc(C(=O)c2cc(F)ccc2O)cn(-c2nccs2)c1=O | -4
CCCCN(C(=O)CSc1nnc(-c2ccc(OC)cc2)n1CC)c1c(N)n(Cc2ccccc2)c(=O)[nH]c1=O | 0
Cc1ccc(-n2nc3c(c2NC(=O)c2c(-c4ccccc4Cl)noc2C)CS(=O)(=O)C3)c(C)c1 | 9
CNc1nnc(CSc2nc(C)cc(C)n2)s1 | 0
CCOC(=O)N1CCN(CCC(=O)Nc2cc([N+](=O)[O-])ccc2OC)CC1 | 331*
O=C(c1cn(-c2ccccc2)nc1-c1ccc(Cl)s1)N1CCOCC1 | -7
CN(Cc1cccs1)CC(O)COCc1ccco1 (configuration not stated) | -5
COc1ccc(CNC(=O)CSc2ncnc3ccccc23)cc1OC | -9
c1ccc2c(c1)OCCOCCOCCOCCOc1ccccc1OCCOCCOCCO2 | 161
COc1ccc(/C=C2\SC(=O)NC2=S)cc1OC | 9
CCN(CC)C(=O)c1ccc(S(=O)(=O)NCc2cccnc2)cc1 | -3
COc1ccc(N2CCN(C(=O)c3cccc4nc(C)oc34)CC2)cc1 | 0
N#CCc1ccc(NC(=O)Nc2cccc(Cl)c2)cc1 | 7
COCCNC(=O)C(OC(=O)CC1Sc2ccccc2NC1=O)c1ccccc1 (configuration not stated) | 414*
COc1cc2c(cc1NC(=O)c1cncc(Br)c1)oc1ccccc12 | 444*
C=CCNC(=S)N1CCC(C(=O)c2ccc(OC)cc2)CC1 | 3
C/C(=N\NC(=O)C1CC1c1ccccc1)c1cccc([N+](=O)[O-])c1 (configuration not stated) | 4
CC(C)Oc1ccc(/C(O)=C2/C(=O)C(=O)N(CCN3CCOCC3)C2c2ccccc2)cc1 (configuration not stated) | 3
CCn1c(SCC(=O)Nc2cc(C)on2)nnc1-c1cccs1 | -7
O=[N+]([O-])c1ccc(N/N=C/c2c[nH]c3ccccc23)cc1 | 223*
Cc1ccc(CNC(=O)C2C3C=CC(C3)C2C(=O)O)cc1 (configuration not stated) | 372
Cc1sc2ccccc2[n+]1CCC(C)S(=O)(=O)[O-] (configuration not stated) | 9
O=C(O)c1cccc(N2C(=S)N=C(Nc3ccccc3)C23CCCCC3)c1 | -6

Assay outcomes from PubChem BioAssay.
